CAL PDZ FP-1 – inhibitors of human CAL PDZ peptide binding. purified CAL PDZ, TMR-peptide fluorescence polarization, 1 h. inhibition, % at 20 µM. Q9HD26. 330,000 compounds, 0.02% hits;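 active means highest replicate inhibition of at least 40%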;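 further: plate controls were DMSO neutral control wells for no effect and unlabeled competitor peptide control wells for full effect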
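Read-out basis: mP drop reported as inhibition | Assay system: Tagged CAL PDZ protein CerCALP, purified | Benchmarks: Unlabelled peptide for full inhibition, DMSO wells as neutral | Schedule: 1 h incubation at room temperature before polarization reading | Buffer or medium: Sodium phosphate/NaCl buffer pH 7.4 with TCEP, IgG, Thesit | Doses: Single point, 20 µM | Measured by: Fluorescence polarization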
dFosB act – enhances mouse delta FosB homodimer DNA binding; purified delta FosB, TAMRA-CDK5 oligo fluorescence polarization; percent of positive-control signal above neutral wells; 340,000 compounds, 0.99% hits; activation, % at 25 µM; P13346;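 active means mean activation above about 17%, with every replicate also reaching it, limit read from the data, passing the limit was not always enough; inconclusive means only one of the two conditions met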
Target sequence (P13346 whole entry, looked up): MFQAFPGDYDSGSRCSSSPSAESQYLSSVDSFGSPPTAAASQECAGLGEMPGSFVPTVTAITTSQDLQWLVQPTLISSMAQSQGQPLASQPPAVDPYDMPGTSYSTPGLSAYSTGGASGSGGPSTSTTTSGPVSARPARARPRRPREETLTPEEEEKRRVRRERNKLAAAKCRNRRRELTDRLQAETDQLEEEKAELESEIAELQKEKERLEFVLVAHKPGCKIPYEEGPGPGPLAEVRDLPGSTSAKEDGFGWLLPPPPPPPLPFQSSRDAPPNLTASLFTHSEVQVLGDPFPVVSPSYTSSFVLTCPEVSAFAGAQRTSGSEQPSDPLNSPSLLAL
CAL PDZ FP-2 – inhibitors of human CAL PDZ peptide binding. Q9HD26. purified CAL PDZ, TMR-peptide fluorescence polarization, 1 h. inhibition, % at 24.9 µM. 300,000 compounds, 0.92% hits. AID 602252;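 active means mean inhibition of at least 30% with at least half of replicates also reaching 30%; inconclusive means no clear call, values can overlap the other calls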;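 further: 0% = DMSO neutral control and 100% = excess unlabeled competitor peptide PRC23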
CDK5 p35 inh – inhibitors of human CDK5/p35 kinase. AID 488839. inhibition, % at 10 µM. 330,000 compounds, 0.01% hits. Recombinant CDK5/p35, ADP-Glo luminescence, 60 min;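 active means highest replicate inhibition of at least 50% and at least 75% of replicates reaching 50%; inconclusive means only one of the two criteria met; inactive means both criteria failed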;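 further: plate controls were DMSO neutral control for no effect and GW8510 at 10 µM for full effect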
S100A4 MyoIIA – S100A4-myosin IIA interaction inhibition; P26447; S100A4/TAMRA-MyoIIA peptide fluorescence polarization; inhibition, % at 10.7 µM; 360,000 compounds, 0.14% hits;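 active means mean inhibition of at least 70% across replicates, with every replicate also reaching that level; inconclusive means mean inhibition reaches 70% but some replicates fall short; inactive means mean inhibition below 70%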
Target sequence (P26447 whole entry, looked up): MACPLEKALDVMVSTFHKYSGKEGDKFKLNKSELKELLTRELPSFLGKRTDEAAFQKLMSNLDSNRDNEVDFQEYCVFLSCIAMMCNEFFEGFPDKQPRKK
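Material: S100A4 monomer protein / Buffer or medium: 50 mM HEPES pH 7.2, 10 mM CaCl2, 100 mM KCl / Times: 5 min incubation before reading / Benchmarks: neutral control DMSO, positive control TFP / Reagent: labelled myosin peptide probe, 5 nM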
Statin myotox sup – suppression of simvastatin myotoxicity | 330,000 compounds, 0.78% hits | C2C12 myotubes + simvastatin, ATP luminescence, 48 h; scaled: DMSO 0, geranylgeraniol control 100 | AID 602340 | rescue of ATP level, % at 7.49 µM;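 active means mean ATP rescue above about 67%, or every replicate alone reaching that limit, limit read from the data, passing the limit was not always enough; inconclusive means no clear call, values can overlap the other calls; inactive means mean under the limit and some replicate under it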;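 further: myotubes were challenged with 10 µM simvastatin during compound exposure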
* marks the source's active call; other numbers are inactive results; ? = inconclusive; · = no result given; + = active, no number. Hits are enriched below; roughly 2% of the tested compounds scored in any of these assays.

SMILES | CAL PDZ FP-1 | dFosB act | CAL PDZ FP-2 | CDK5 p35 inh | S100A4 MyoIIA | Statin myotox sup
CN1CCN(S(=O)(=O)c2ccc3ccccc3c2)CC1 | -0.2 | -5.1 | · | 1.4 | 0.1 | 1.2
Cc1ccc(S(=O)(=O)Nc2ccc3c(c2)CC(=O)N([C@@H](C)CO)C[C@@H](C)[C@H](CN(C)Cc2ccc(Cl)c(Cl)c2)O3)cc1 | · | · | · | · | 4.3 | 73.9*
CCOC(=O)c1c(C)oc2ccc(OCC(=O)C(C)(C)C)cc12 | · | -1.5 | -3.6 | -1.2 | · | 143.9*
CCOC(=O)CSc1nc2sc3c(c2c(=O)n1-c1ccc(OC)cc1)CCN(C)C3 | -2.1 | 0.5 | -5.7 | -0.5 | -9.9 | 10.6
COc1cnc(N(C)C)nc1Sc1ccc(Cl)cc1 | -2.1 | 3.4 | 7.0 | -0.7 | · | 103.7*
CN(C)S(=O)(=O)N1CCN(S(=O)(=O)c2ccccc2)CC1 | 0.2 | 8.4 | 58.8* | -1.2 | · | 2.6
CC(C)Cc1nc2oc3c(Cl)ncnc3c2c2c1CCCC2 | -1.8 | 0.4 | · | 6.1 | -3.9 | 5.7
O=C1/C(=C/c2ccncc2)CCC/C1=C\c1ccncc1 | 17.3 | -1.3 | 1.2 | 1.9 | -5.3 | 249.5*
CCC1Oc2ccc(C)cc2N(CC(=O)NCCCN2CCCC2)C1=O (stereo unspecified) | 0.2 | 3.5 | 35.8* | -0.3 | -9.2 | -17.0
NC(=O)CC[C@H](NC(=O)OCc1ccccc1)C(=O)OCc1ccc(Cl)cc1 | -0.7 | 4.3 | -1.2 | 0.4 | · | ·
C[C@@H]1CCCCO[C@@H](CN(C)Cc2ccncc2)[C@@H](C)CN([C@H](C)CO)C(=O)c2cc(NC(=O)CCCCCC(=O)Nc3ccccc3N)ccc2O1 | · | · | · | · | 3.1 | ·
O=C(C[C@@H]1C[C@H]2c3cc(NS(=O)(=O)c4ccccc4)ccc3O[C@H]2[C@@H](CO)O1)N1CCCCC1 | · | · | · | · | 0.3 | -2.6
CCOc1ccc(/C=C2\SC(=S)N(CC(=O)Nc3ccccn3)C2=O)cc1 | -1.0 | 21.8* | -2.9 | -0.5 | -1.8 | -43.8
O=C(NCCS(=O)(=O)NCCCc1ccccc1)c1ccccc1 | -2.5 | 3.7 | -4.4 | -1.7 | 93.6* | ·
COCCCNC1CS(=O)(=O)CC1O (stereo unspecified) | 7.6 | -0.2 | 72.5* | 1.4 | 4.1 | -35.0
Cc1ccc(O)c(NC(=O)c2cc(-c3cccs3)on2)c1 | -2.0 | 15.5 | -2.2 | 0.0 | -5.3 | 213.0*
OCc1c[nH]c(=S)n1CCOc1cccc(C(F)(F)F)c1 | -1.7 | -3.5 | -1.4 | 1.0 | 1.9 | 9.7
COc1ccc(N(CC(=O)NCCSc2ccc(C)cc2)S(=O)(=O)c2ccccc2)c(OC)c1 | -0.7 | -8.7 | 40.3* | -0.7 | -0.6 | -40.6
O=C(O)C1C2C=CC(C2)C1C(=O)Nc1ccc(C(=O)N2CCCCC2)c(Cl)c1 (stereo unspecified) | · | 4.0 | -4.8 | 2.1 | -1.7 | 0.2
COc1ccc(C(=O)CSc2nc3nc(C)cc(C)n3n2)cc1OC | -2.2 | -9.7 | -2.2 | 0.0 | -3.1 | 11.0
C=CCOc1ccc(/C(O)=C2/C(=O)C(=O)N(CCCN3CCOCC3)C2c2ccc(OC)cc2)cc1 (stereo unspecified) | · | 1.1 | 39.9* | -0.1 | · | ·
CCC(OC(=O)c1cccs1)C(=O)NCc1ccco1 (stereo unspecified) | -0.6 | -1.8 | -3.0 | -0.1 | · | 102.1*
CC(C)CNC(=S)NC1CCCC1 | · | 0.0 | 139.5* | -4.4 | · | -2.2
O=C(Oc1ccccc1)N1CCOCC1 | 13.1 | 3.4 | 74.0* | -0.6 | 0.0 | 2.3
Cc1cc(C)c(OCC(=O)Nc2ccc3c(c2)OCO3)cc1C | -1.6 | 1.6 | + | -0.7 | · | -6.2
SMILES | CAL PDZ FP-1 | dFosB act | CAL PDZ FP-2 | CDK5 p35 inh | S100A4 MyoIIA | Statin myotox sup
Cc1cccc(NC(=O)CCS(=O)(=O)c2ccccc2)c1 | -3.0 | 2.6 | 62.2* | -2.2 | -4.0 | 0.8
CC(=O)CSc1nc(N)c(C#N)c(-c2cccs2)c1C#N | -1.9 | -6.1 | 4.0 | -0.4 | · | 6.2
COc1ccc(C(=O)NC(=C(Cl)Cl)S(=O)(=O)c2ccc(C)cc2)cc1 | -2.7 | 22.7* | -6.5 | -1.2 | 2.0 | ·
COc1ccccc1C(=O)Oc1ccccc1C(=O)Nc1ccccc1 | -0.6 | -5.8 | 73.6* | -1.0 | 2.6 | -0.9
CCCN(C)C[C@@H]1OCCCC[C@@H](C)Oc2ccc(N(C)C)cc2C(=O)N([C@H](C)CO)C[C@@H]1C | · | · | · | · | 0.6 | -15.1
CCN(CC)c1ccc(/C=C2\CCC(/C=C(/C#N)C(=O)Nc3ccccc3F)=C2N2CCOCC2)cc1 | -1.7 | 7.4 | -3.8 | 1.8 | -56.4 | ·
COc1cc(/C=C/C(=O)OCC(=O)NCCN2C(=O)CSC2=O)ccc1OC(F)F | 4.4 | 1.4 | -7.8 | -0.3 | -7.9 | ·
CC(NC(=S)NC(=O)c1ccccc1)c1ccccc1 (stereo unspecified) | -0.3 | 0.2 | · | 2.2 | -2.2 | 2.2
COc1ccc(-c2csc(N3C(=O)CNC3=S)n2)cc1 | -0.5 | -2.0 | 66.6* | -2.6 | · | ·
O=C(c1ccccc1CCc1ccccc1)N1CCOCC1 | -0.7 | -4.1 | -2.1 | -0.7 | · | 114.0*
O=C(COc1ccccc1)Nc1ncccn1 | -2.8 | -1.1 | -1.8 | -1.8 | · | -34.4
Cc1cc(NC(=O)COC(=O)C2CCN(C(=O)c3ccc(Cl)cc3)CC2)no1 | -3.5 | -9.3 | -0.6 | -1.9 | · | 111.1*
COc1ccc(C(O)(CC(C)C)C(CN2CCOCC2)c2ccccc2)cc1 (stereo unspecified) | 0.3 | -11.5 | -2.2 | -0.6 | -3.6 | 29.7
O=C(Nc1ccccc1C(=O)N/N=C/c1ccccc1)c1ccco1 | -1.3 | 88.4* | -1.3 | -1.3 | 3.2 | -3.5
Cc1[nH]c2ccccc2c1C(=O)CN1C(=O)NC2(CCCCCC2)C1=O | -0.3 | -6.9 | -2.7 | 2.3 | -0.1 | 2.5
Cc1ccc2nc(NC(=O)COC(=O)c3ccncc3)sc2c1 | 32.9 | -9.2 | 62.2* | -0.6 | -6.5 | ·
CCN(CC)CCNC(=O)C1(O)c2cc(Br)ccc2NC(=O)N1c1c(F)cccc1F (stereo unspecified) | -0.1 | 2.2 | -0.4 | 1.7 | -3.2 | 1.5
Clc1ccc(SCc2cc(N3CCOCC3)nc(-c3ccccn3)n2)cc1 | -0.9 | -3.3 | 2.9 | 1.9 | 3.5 | ·
CO[C@@H]1CN(C)C(=O)c2ccc(NC(=O)CC(F)(F)F)cc2OC[C@H](C)N(S(=O)(=O)c2cn(C)cn2)C[C@H]1C | · | · | · | · | -5.7 | ·
CCN1CCCC1CNC(=O)c1c(O)c2c([nH]c1=O)CCCC2 (stereo unspecified) | -2.1 | -7.4 | -4.1 | 1.2 | · | 118.9*
O=C(O)CCc1ccc(-c2ccccc2)n1NC(=O)c1ccco1 | -0.8 | 4.1 | -6.0 | -0.3 | · | ·
C[C@@H]1CN([C@H](C)CO)C(=O)c2cccc(NS(=O)(=O)c3cn(C)cn3)c2O[C@@H]1CN(C)C | · | · | · | · | -0.1 | -36.9
O=C(O)c1cc(C(F)(F)F)nc2c(C(F)(F)F)cccc12 | -0.4 | -7.5 | -0.9 | 0.3 | -2.2 | 3.2

Compound activity as filed in PubChem.
